The target of test [1] is T1, Prothrombin (Homo sapiens, UniProt P00734). The experiment in a line: Partial allosteric inhibition of human thrombin at 500 uM using spectrozyme TH as substrate pretreated for 10 mins followed by substrate addition by spectrophotometric method relative to control.
The target in test [2] is T1, Prothrombin. The experiment in a line: Partial allosteric inhibition of human thrombin using spectrozyme TH as substrate pretreated for 10 mins followed by substrate addition by spectrophotometric method. The essentials:
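Chromogenic substrate hydrolysis by thrombin read spectrophotometrically in 20 mM Tris-HCl pH 7.4 with […], 100 mM NaCl and 0.1% PEG 8000 at 25 °C. Sigmoidal fits gave IC50 and efficacy (ΔY). Errors ±1 S.E.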

For test [3], the target named is T1, Prothrombin. Kind of test: Partial allosteric inhibition of human thrombin at 300 uM using spectrozyme TH as substrate pretreated for 10 mins followed by substrate addition by spectrophotometric method relative to control.
Test [4] concerns the target T1, Prothrombin. Kind of test: Binding affinity to human fluorescence labelled FPRCK-alpha thrombin by fluorimetric method. In a few lines:
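Fluorescein-tagged FPRCK-thrombin titrated with inhibitor at pH 7.4 and 25 °C. Fluorescence decrease recorded ([…]). KD obtained by nonlinear fit to a quadratic equation.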

The target of test [5] is T1, Prothrombin. Kind of test: Inhibition of human thrombin using spectrozyme TH as substrate pretreated for 10 mins followed by substrate addition measured in absence of exosite 1 competitor hirudine peptide by spectrophotometric method. In a few lines: (§1)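 Residual thrombin activity read as Spectrozyme TH hydrolysis in 20 mM Tris-HCl pH 7.4 with 100 mM NaCl, 2.5 mM CaCl2 and 0.1% PEG8000 at 25 °C. Exosite competitors varied: hirudin peptide 0–50 nM or 0–30 nM; UFH 0–50 μM. Apparent IC50 obtained from a logistic fit.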

For test [6], the target named is T1, Prothrombin. Kind of test: Inhibition of human thrombin using spectrozyme TH as substrate pretreated for 10 mins followed by substrate addition measured in presence of 5 uM exosite 1 competitor hirudine peptide by spectrophotometric method. The settings on record: in the assay text read “5 nM” for “5 uM”. The essentials: as §1
Test [7] addresses T1, Prothrombin. The experiment in a line: Inhibition of human thrombin using spectrozyme TH as substrate pretreated for 10 mins followed by substrate addition measured in presence of 15 uM exosite 1 competitor hirudine peptide by spectrophotometric method. The settings on record: in the assay text read “15 nM” for “15 uM”. The essentials: as §1
The target of test [8] is T1, Prothrombin. Kind of test: Inhibition of human thrombin using spectrozyme TH as substrate pretreated for 10 mins followed by substrate addition measured in presence of 30 uM exosite 1 competitor hirudine peptide by spectrophotometric method. The settings on record: in the assay text read “30 nM” for “30 uM”. The essentials:
as §1

Test [9] concerns the target T1, Prothrombin. The experiment in a line: Inhibition of human thrombin using spectrozyme TH as substrate pretreated for 10 mins followed by substrate addition measured in absence of exosite 2 competitor unfractionated heparin by spectrophotometric method. The essentials: as §1
In test [10] the target is T1, Prothrombin. The experiment in a line: Inhibition of human thrombin using spectrozyme TH as substrate pretreated for 10 mins followed by substrate addition measured in presence of 10 uM exosite 2 competitor unfractionated heparin by spectrophotometric method. In a few lines: as §1
Test [11] concerns the target T1, Prothrombin. The experiment in a line: Inhibition of human thrombin using spectrozyme TH as substrate pretreated for 10 mins followed by substrate addition measured in presence of 20 uM exosite 2 competitor unfractionated heparin by spectrophotometric method. The essentials: as §1
The target of test [12] is T1, Prothrombin. Kind of test: Inhibition of human thrombin using spectrozyme TH as substrate pretreated for 10 mins followed by substrate addition measured in presence of 50 uM exosite 2 competitor unfractionated heparin by spectrophotometric method. In a few lines: as §1
For test [13], the target named is T1, Prothrombin. Kind of test: Mixed-type inhibition of human thrombin assessed as reduction in substrate Vmax at 40 uM using varying levels of spectrozyme TH as substrate measured after 10 mins by Michaelis-Menten plot analysis relative to control.
The target of test [14] is T1, Prothrombin. Kind of test: Inhibition of recombinant thrombin R165A mutant (unknown origin) at 0.02 to 200 uM using spectrozyme TH as substrate pretreated for 10 mins followed by substrate addition by spectrophotometric method. In a few lines: (§2)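 Recombinant wild-type and Ala-mutant thrombins assayed by Spectrozyme TH hydrolysis at pH 7.4 and 25 °C. IC50 derived for each mutant.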

Test [15] deals with T1, Prothrombin. The experiment in a line: Inhibition of recombinant thrombin K169A mutant (unknown origin) at 0.02 to 200 uM using spectrozyme TH as substrate pretreated for 10 mins followed by substrate addition by spectrophotometric method. The essentials: as §2
For test [16], the target named is T1, Prothrombin. Kind of test: Inhibition of recombinant thrombin R175A mutant (unknown origin) at 0.02 to 200 uM using spectrozyme TH as substrate pretreated for 10 mins followed by substrate addition by spectrophotometric method. The essentials:
as §2

Test [17] has as its target T1, Prothrombin. Kind of test: Inhibition of recombinant thrombin R233A mutant (unknown origin) at 0.02 to 200 uM using spectrozyme TH as substrate pretreated for 10 mins followed by substrate addition by spectrophotometric method. The essentials:
as §2

Test [18] deals with T1, Prothrombin. The experiment in a line: Inhibition of recombinant thrombin K236A mutant (unknown origin) at 0.02 to 200 uM using spectrozyme TH as substrate pretreated for 10 mins followed by substrate addition by spectrophotometric method. The essentials:
as §2

Test [19] concerns the target T1, Prothrombin. The experiment in a line: Partial allosteric inhibition of thrombin (unknown origin) assessed as reduction in enzyme-mediated fibrinogen cleavage at 0.5 to 150 uM pretreated for 10 mins followed by fibrinogen addition measured after 1 min by SDS-PAGE analysis relative to control. The essentials: (§3)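 Cleavage of human fibrinogen (4.7 μM) by 6 nM thrombin with inhibitor at 0 to 150 μM. Products resolved by PAGE.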

Test [20] has as its target T1, Prothrombin. The experiment in a line: Mixed-type inhibition of human thrombin assessed as reduction in substrate Vmax using varying levels of spectrozyme TH as substrate measured after 10 mins by Michaelis-Menten plot analysis.
Test [21] addresses T1, Prothrombin. The experiment in a line: Partial allosteric inhibition of thrombin (unknown origin) assessed as reduction in enzyme-mediated fibrinogen cleavage pretreated for 10 mins followed by fibrinogen addition measured after 1 min by SDS-PAGE analysis relative to control. The essentials:
as §3

Test [22] deals with T1, Prothrombin. Kind of test: Inhibition of thrombin (unknown origin).

We go through six compounds from ChEMBL document CHEMBL4184294, “A small group of sulfated benzofurans induces steady-state submaximal inhibition of thrombin” (Bioorg Med Chem Lett, 2018).

pIC50, pKd: −log10 of the molar value. The source made the active and inactive calls. No cut-off for these calls is given here.

Broadly, the inhibition is the share of the control response that was lost under treatment. For orientation: pIC50 means the negative decadic logarithm of the IC50, by convention in mol/L. Turning to `COc1cc2oc(C)c(C(=O)OCc3ccccc3)c2cc1OS(=O)(=O)O`, in test [1], the inhibition is more than 50%. Moreover, in test [2], the Efficacy came out at 95% and the pIC50 is 3.77.

For `CCOC(=O)c1c(C)oc2cc(OCC3CCCCC3)c(OS(=O)(=O)O)cc12`, the inhibition in test [1] is more than 50%. Also, the pIC50 in test [2] is less than 3.30.

The pKd is −log10 of the Kd, conventionally taken in molar units. Higher therefore signals a small Kd. For `CCOC(=O)c1c(C)oc2cc(OCc3ccccc3)c(OCc3oc4cc(OCC5CCCCC5)c(OS(=O)(=O)O)cc4c3C(=O)OCC)cc12`, the inhibition in test [3] is more than 50%; in test [19] it was more than 90%; in test [20] it was “Dose-dependent effect”; in test [21], “Dose-dependent effect”. Moreover, in [2], the Efficacy turned out to be 90%. Also, the pIC50 is 5.44 in test [2]; 5.70 in [5]; 5.59 in [6]; 5.44 in [7]; 5.54 in test [8]; 5.70 in test [9]. Besides, the pIC50 in [10] is 5.57; in test [11] it was 5.55; in [12], 5.59. The pKd in [4] was 6.00. Besides, the fold change (FC) in test [13] was found to be 2. The inhibition entry in [14], in [15], in [16], in test [17] and in test [18] was “inactive” in each case.

Take `CCOC(=O)c1c(C)oc2cc(OCc3ccc(OC(C)C)cc3)c(OS(=O)(=O)O)cc12`: in test [1], the inhibition was more than 50%. In [2], the pIC50 is less than 3.30.

In the case of `CCOC(=O)c1c(C)oc2cc(OCc3cccc(OC(C)C)c3)c(OS(=O)(=O)O)cc12`, in [1], the inhibition is more than 50%. Also, the pIC50 in test [2] was less than 3.30.

Turning to `CCOC(=O)c1c(C)oc2cc(OC(=O)c3ccc(OC)cc3)c(OS(=O)(=O)O)cc12`, in test [22], the Efficacy is 54%.
